Experimental findings from ChEMBL document CHEMBL2176963, “Design, synthesis, and biological evaluation of 3-(1H-1,2,3-triazol-1-yl)benzamide derivatives as Potent Pan Bcr-Abl inhibitors including the threonine(315)→isoleucine(315) mutant” (J Med Chem, 2012) are described below.

pIC50: −log10 of the molar value. Activity calls are given as the source filed them. The calls are words filed in the database; no cut-off is given here.

A short description of assay [1]: Antiproliferative activity against mouse BA/F3 cells expressing Bcr-Abl G250E mutant after 72 hrs by CCK-8 assay. The conditions noted are these: BaF3, 72 h.
Assay [2] in a line: Antiproliferative activity against mouse BA/F3 cells expressing Bcr-Abl H396P mutant after 72 hrs by CCK-8 assay. The note with it: BaF3, 72 h.
A short description of assay [3]: Antiproliferative activity against mouse BA/F3 cells expressing Bcr-Abl F359V mutant after 72 hrs by CCK-8 assay. The conditions noted are these: BaF3, 72 h.
A short description of assay [4]: Antiproliferative activity against mouse BA/F3 cells expressing wild type Bcr-Abl after 72 hrs by CCK-8 assay. The note with it: BaF3, 72 h.
Assay [5] can be described thus: Antiproliferative activity against mouse BA/F3 cells expressing Bcr-Abl F486S mutant after 72 hrs by CCK-8 assay. The note with it: BaF3, 72 h.
Assay [6] can be described thus: Antiproliferative activity against mouse BA/F3 cells expressing Bcr-Abl E355G mutant after 72 hrs by CCK-8 assay. The note with it: BaF3, 72 h.
Assay [7] can be described thus: Antiproliferative activity against mouse BA/F3 cells after 72 hrs by CCK-8 assay. The conditions noted are these: BaF3, 72 h.
Assay [8] in a line: Antiproliferative activity against mouse BA/F3 cells expressing Bcr-Abl H396R mutant after 72 hrs by CCK-8 assay. The conditions noted are these: BaF3, 72 h.
A short description of assay [9]: Antiproliferative activity against mouse BA/F3 cells expressing Bcr-Abl Y253H mutant after 72 hrs by CCK-8 assay. The note with it: BaF3, 72 h.
The nature of assay [10]: Antiproliferative activity against mouse BA/F3 cells expressing Bcr-Abl Y253F mutant after 72 hrs by CCK-8 assay. The conditions noted are these: BaF3, 72 h.
Assay [11] can be described thus: Antiproliferative activity against mouse BA/F3 cells expressing Bcr-Abl M351T mutant after 72 hrs by CCK-8 assay. The conditions noted are these: BaF3, 72 h.
Assay [12] in a line: Antiproliferative activity against mouse BA/F3 cells expressing Bcr-Abl E255K mutant after 72 hrs by CCK-8 assay. The note with it: BaF3, 72 h.
The nature of assay [13]: Antiproliferative activity against mouse BA/F3 cells expressing Bcr-Abl E255V mutant after 72 hrs by CCK-8 assay. The conditions noted are these: BaF3, 72 h.
Assay [14] in a line: Antiproliferative activity against mouse BA/F3 cells expressing Bcr-Abl Q252H mutant after 72 hrs by CCK-8 assay. The note with it: BaF3, 72 h.
The nature of assay [15]: cells. The note with it: Mus musculus, BaF3, 72 h.
Assay [16] can be described thus: Antiproliferative activity against mouse BA/F3 cells expressing Bcr-Abl M244V mutant after 72 hrs by CCK-8 assay. The conditions noted are these: BaF3, 72 h.
For assay [17], the system named is K562. Kind of assay: Induction of apoptosis in human K562 cells expressing wild type Bcr-Abl using annexin-V-FITC and 7-AAD staining by flow cytometer. The format is functional, cell-based.
Assay [18] has as its system Tyrosine-protein kinase ABL1 (Mus musculus), P00520 [T315I]. Briefly: Inhibition of Bcr-Abl T315I mutant-mediated STAT5 phosphorylation in mouse BA/F3 cells by Western blot analysis. The format is cell-based. The conditions noted are these: BaF3. A digest of the protocol: (§1)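 K562 or Ba/F3 Bcr-Abl T315I cells were treated with graded concentrations, lysed in 1× SDS sample buffer, sonicated and boiled. Lysates were run on 8−12% SDS-PAGE and transferred to PVDF. Membranes were blocked in TBS with 0.1% Tween-20 and 5% nonfat milk, then probed with primary antibody and HRP-conjugated secondary. Blots shown represent three independent experiments.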

Assay [19] concerns BaF3. Briefly: Effect on STAT5 protein level in mouse BA/F3 cells expressing Bcr-Abl T315I mutant by Western blot analysis. It is filed as functional, cell-based. In a few lines:
as §1

Assay [20] deals with K562. Kind of assay: Antiproliferative activity against human K562 cells expressing wild type Bcr-Abl after 72 hrs by CCK-8 assay. The conditions noted are these: K562, 72 h.
Assay [21] is described as follows: Cell cycle arrest in mouse BA/F3 cells expressing Bcr-Abl T315I mutant assessed as accumulation at G0/G1 phase using propidium iodide staining by FACS analysis. The format is functional, cell-based. The note with it: BaF3.
The nature of assay [22]: Antiproliferative activity against human KU812 cells expressing wild type Bcr-Abl after 72 hrs by CCK-8 assay. The conditions noted are these: KU812, 72 h.
The test system of assay [23] is BaF3. Briefly: Effect on Bcr-Abl T315I mutant protein level in mouse BA/F3 cells by Western blot analysis. The format is functional, cell-based. In a few lines:
as §1

Assay [24] relates to Tyrosine-protein kinase ABL1 (Mus musculus), P00520 [T315I]. Briefly: Inhibition of Bcr-Abl T315I mutant-mediated CrkL phosphorylation in mouse BA/F3 cells by Western blot analysis. The conditions noted are these: BaF3. It is filed as cell-based. In a few lines: as §1
Assay [25] has as its system K562. Briefly: Antiproliferative activity against imatinib-resistant human K562 cells expressing Bcr-Abl Q252H mutant after 72 hrs by CCK-8 assay. The conditions noted are these: K562, 72 h.
Assay [26] deals with BaF3. Kind of assay: Effect on CrkL protein level in mouse BA/F3 cells expressing Bcr-Abl T315I mutant by Western blot analysis. The format is functional, cell-based. A digest of the protocol:
as §1

Assay [27] relates to K562. Briefly: Effect on wild type Bcr-Abl protein level in human K562 cells by Western blot analysis. The format is functional, cell-based. In a few lines:
as §1

The test system of assay [28] is K562. Briefly: Cell cycle arrest in human K562 cells expressing wild type Bcr-Abl assessed as accumulation at G0/G1 phase using propidium iodide staining by FACS analysis. It is filed as functional, cell-based.
For assay [29], the system named is K562. Briefly: Effect on CrkL protein level in human K562 cells expressing wild type Bcr-Abl by Western blot analysis. It is filed as functional, cell-based. In a few lines: as §1
The subject of assay [30] is K562. Briefly: Effect on STAT5 protein level in human K562 cells expressing wild type Bcr-Abl by Western blot analysis. It is filed as functional, cell-based. A digest of the protocol: as §1
Assay [31] relates to Tyrosine-protein kinase ABL1 (Mus musculus), P00520 [T315I]. Briefly: Inhibition of Bcr-Abl T315I mutant phosphorylation in mouse BA/F3 cells by Western blot analysis. The format is cell-based. The conditions noted are these: BaF3. A digest of the protocol: as §1
The test system of assay [32] is BaF3. Briefly: Induction of apoptosis in mouse BA/F3 cells expressing Bcr-Abl T315I mutant using annexin-V-FITC and 7-AAD staining by flow cytometer. The format is functional, cell-based.

Sequence of Tyrosine-protein kinase ABL1 (Mus musculus), P00520 [T315I] (P00520 whole entry T315I): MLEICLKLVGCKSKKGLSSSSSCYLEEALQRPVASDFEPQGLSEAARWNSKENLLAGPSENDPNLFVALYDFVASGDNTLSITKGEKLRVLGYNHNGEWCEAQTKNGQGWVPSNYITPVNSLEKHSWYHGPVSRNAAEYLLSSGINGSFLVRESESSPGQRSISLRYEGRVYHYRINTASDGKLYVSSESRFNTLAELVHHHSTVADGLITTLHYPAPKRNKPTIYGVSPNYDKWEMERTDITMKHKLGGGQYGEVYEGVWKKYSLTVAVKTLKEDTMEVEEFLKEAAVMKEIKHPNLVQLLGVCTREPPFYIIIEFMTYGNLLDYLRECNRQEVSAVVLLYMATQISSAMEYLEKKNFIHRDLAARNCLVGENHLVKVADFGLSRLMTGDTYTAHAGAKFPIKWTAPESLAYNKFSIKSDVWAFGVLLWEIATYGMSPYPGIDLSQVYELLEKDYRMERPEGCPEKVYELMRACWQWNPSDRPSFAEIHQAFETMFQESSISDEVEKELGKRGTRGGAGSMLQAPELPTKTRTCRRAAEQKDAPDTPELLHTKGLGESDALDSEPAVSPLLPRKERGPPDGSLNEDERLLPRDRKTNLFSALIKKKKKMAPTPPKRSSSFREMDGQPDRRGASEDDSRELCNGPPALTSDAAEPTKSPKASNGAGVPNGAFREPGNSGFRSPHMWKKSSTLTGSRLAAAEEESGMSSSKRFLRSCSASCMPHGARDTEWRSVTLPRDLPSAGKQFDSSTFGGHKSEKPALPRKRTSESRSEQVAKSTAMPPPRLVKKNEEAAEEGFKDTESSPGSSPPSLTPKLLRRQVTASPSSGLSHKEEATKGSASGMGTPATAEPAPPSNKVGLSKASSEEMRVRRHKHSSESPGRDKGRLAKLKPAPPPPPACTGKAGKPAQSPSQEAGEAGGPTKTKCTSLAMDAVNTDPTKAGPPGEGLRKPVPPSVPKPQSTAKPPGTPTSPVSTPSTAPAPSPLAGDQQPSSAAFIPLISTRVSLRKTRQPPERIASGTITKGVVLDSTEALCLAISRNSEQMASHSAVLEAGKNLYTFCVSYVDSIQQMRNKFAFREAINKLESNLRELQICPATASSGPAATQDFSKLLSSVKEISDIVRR

Turning to `Cc1nc(Nc2ncc(C(=O)Nc3c(C)cccc3Cl)s2)cc(N2CCN(CCO)CC2)n1` [DASATINIB], the pIC50 is 9.29 in assay [1]; 9.51 in assay [2]; 8.71 in assay [3]; 8.35 in assay [4]; 8.77 in [5]; 9.24 in [6]. The pIC50 in assay [7] was 5.18; in [8] it was 8.76; in assay [9], 8.89; in [10] it was 9.24; in assay [11], 9.08; in assay [12] it was 8.24. The negative-log IC50 (pIC50) in assay [13] was 8.72; in assay [14], 8.18; in [15], 5.77; in [16], 9.92.

With `Cc1cn(-c2cc(NC(=O)c3ccc(C)c(Nc4nccc(-c5cccnc5)n4)c3)cc(C(F)(F)F)c2)cn1` [NILOTINIB], the negative logarithm of the IC50 (pIC50) was 7.41 in assay [1]; 8.20 in assay [2]; 6.80 in [3]; 7.19 in assay [4]; 7.68 in [5]; 8.08 in assay [6]. Also, the pIC50 in assay [7] was 4.39; in [8], 7.06; in assay [9], 6.50; in [10], 7.22; in [11], 7.99; in assay [12] it was 6.53. For the same molecule, the pIC50 in [13] was 6.33; in assay [14], 6.82; in [15], 6.11; in [16], 8.81.

With `Cc1ccc(C(=O)Nc2ccc(CN3CCN(C)CC3)c(C(F)(F)F)c2)cc1-n1cc(-c2cnc3[nH]ncc3c2)nn1`, the pIC50 was 8.78 in assay [1]; 9.55 in [2]; 8.84 in assay [3]; 8.61 in assay [4]; 8.84 in assay [5]; 9.43 in assay [6]. For the same molecule, the pIC50 was 9.40 in assay [20]; 9.96 in assay [22]; 6.38 in [7]; 8.43 in assay [8]; 8.79 in [9]; 9.46 in assay [10]. In addition, the pIC50 in [25] is 8.26; in assay [11] it was 9.40; in assay [12], 8.51; in assay [13], 8.53; in assay [14], 8.26; in assay [15], 7.86. The molecule also showed a pIC50 in assay [16] of 9.92. For the same molecule, the result in [17], in assay [21], in assay [28] and in [32] was Active. Besides, the inhibition entry in assay [18] and in assay [24] was “Active” in each case. The result in assay [19], in assay [23], in assay [26], in assay [27], in assay [29] and in assay [30] was inactive. Also, the inhibition entry in assay [31] was “Dose-dependent effect”.

Take `CN1CCN(Cc2ccc(NC(=O)c3ccc(Cl)c(-n4cc(-c5cnc6[nH]ncc6c5)nn4)c3)cc2C(F)(F)F)CC1`: the pIC50 is 8.71 in assay [1]; 9.52 in [2]; 8.64 in assay [3]; 8.60 in assay [4]; 8.38 in assay [5]; 9.52 in assay [6]. The pIC50 in assay [20] was 9.37; in assay [22] it was 10.10; in assay [7] it was 6.43; in assay [8], 8.27; in assay [9], 8.53; in assay [10], 9.28. The pIC50 in assay [25] was 8.41; in assay [11] it was 9.35; in assay [12] it was 8.56; in assay [13], 8.47; in assay [14], 8.12; in assay [15], 7.92. Moreover, the pIC50 in [16] is 9.21. Also, the result in [17], in [21], in [28] and in assay [32] was Active. Moreover, the inhibition entry in assay [18] and in [24] was “Active” in each case. For the same molecule, the result in assay [19], in assay [23], in assay [26], in [27], in assay [29] and in assay [30] was inactive. Also, the inhibition result in [31] was “Dose-dependent effect”.

Take `Cc1ccc(NC(=O)c2ccc(CN3CCN(C)CC3)cc2)cc1Nc1nccc(-c2cccnc2)n1` [IMATINIB]: the negative-log IC50 (pIC50) in assay [1] was 5.73; in assay [2] it was 6.96; in assay [3], 6.02; in assay [4], 5.74; in assay [5] it was 5.59; in assay [6], 6.44. Further, the pIC50 in [7] is 4.73; in [8] it was 5.62; in assay [9], 4.77; in [10], 5.84; in [11], 6.37; in assay [12], 5.53. Further, the pIC50 is 5.06 in [13], 5.42 in assay [14], 5.52 in assay [15] and 6.89 in assay [16].

On to `CN1CCN(Cc2ccc(NC(=O)c3ccc(F)c(-n4cc(-c5cnc6[nH]ncc6c5)nn4)c3)cc2C(F)(F)F)CC1`, for which the pIC50 in assay [4] was 8.41; in assay [20], 9.62; in [22], 10.00; in assay [25], 8.64; in assay [15], 6.89.

For `Cc1ccc(C(=O)Nc2ccc(CN3CCN(C)CC3)c(C(F)(F)F)c2)cc1-n1cc(-c2cnc3[nH]nc(C)c3c2)nn1`, the pIC50 in assay [4] is 8.69; in assay [20], 9.41; in assay [22], 9.82; in assay [25] it was 8.32; in [15], 7.10.

Regarding `Cc1ccc(C(=O)Nc2ccc(CN3CCN(C)CC3)c(C(F)(F)F)c2)cc1-n1cc(-c2ccc3[nH]ccc3c2)nn1`, the pIC50 in [4] was 6.36; in assay [20] it was 7.15; in [22], 7.71; in assay [25], 6.10; in assay [15] it was 6.00.

Take `Cc1ccc(C(=O)Nc2ccc(CN3CC[C@H](N(C)C)C3)c(C(F)(F)F)c2)cc1-n1cc(-c2cnc3[nH]ncc3c2)nn1`: the pIC50 in assay [4] is 8.52; in [20] it was 9.49; in assay [22], 9.17; in assay [25] it was 8.65; in assay [15], 7.04.
